# A selection: hits, their analogues and other compounds. The true share with any hit is near 2.4%.
# NadD block = inhibitors of S. aureus NadD, primary screen, biochemical, colorimetric, uHTS; Nicotinate-nucleotide adenylyltransferase NadD (Staphylococcus aureus N315); hit rate 0.78% among 360,000; inhibition, % at 20 µM; purified NadD enzyme, colorimetric absorbance read-out; in the data active means inhibition above about 26%
# Scp-1 inhibitor = Scp-1 phosphatase inhibitors, primary screen, biochemical, colorimetric, uHTS. inhibition, % at 20 µM. Carboxy-terminal domain RNA polymerase II polypeptide A small phosphatase 1 (Homo …. hit rate 0.88% among 340,000. Recombinant Scp1, phosphopeptide, malachite green phosphate absorbance;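 active means inhibition above about 50% at 20 µM, limit read from the data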;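 further: plate controls were DMSO wells with enzyme for no effect and wells lacking enzyme for full effect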
# Target sequence (Q9GZU7 76-261 limits assumed): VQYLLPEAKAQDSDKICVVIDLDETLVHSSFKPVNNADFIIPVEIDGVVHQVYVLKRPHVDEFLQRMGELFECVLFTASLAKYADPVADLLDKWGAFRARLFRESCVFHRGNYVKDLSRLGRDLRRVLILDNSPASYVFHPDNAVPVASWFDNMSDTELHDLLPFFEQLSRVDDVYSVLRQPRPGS
#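 assay system = SCP-1 phosphatase catalytic domain, residues 76-261 | buffer or medium = 50 mM Tris acetate pH 5.5, 0.005% Tween-20, 10 mM MgCl2 | incubation = enzyme reaction 45 min at room temperature, colour 5 min, stabilisation 30 min | signal = Phosphate-binding colour reagent, absorbance read at 630 nm | measure = % inhibition at 20 µM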
# STEP block = STEP phosphatase inhibitors, primary screen, biochemical, fluorescence intensity, uHTS | Tyrosine-protein phosphatase non-receptor type 5 (Homo sapiens), P54829 | recombinant STEP, OMFP fluorogenic substrate | inhibition, % at 20 µM | hit rate 0.25% among 360,000;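 active means inhibition at 20 µM, scaled per plate between control wells, above about 37%, limit read from the data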;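 further: 0% = DMSO with enzyme and substrate and 100% = substrate only without enzyme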
#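 Also added – OMFP at 25 µM · Test system – STEP tyrosine phosphatase · Technique – FITC-channel fluorescence of OMFP product · Schedule – 20 min at room temperature, dark · Evaluation – control-normalized % inhibition with plate pattern correction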
# DNMT1 block = human DNMT1 methyltransferase inhibitors, primary screen, biochemical, molecular beacon, fluorescence, HinP1I cleavage, uHTS | DNA (cytosine-5)-methyltransferase 1 (Homo sapiens), P26358 | inhibition (reported as % activation of signal), % at 10 µM | hit rate 0.83% among 360,000; in the data active means inhibition above about 50%
# SUMO1-SIM PPI = modulators of SUMO1 protein-protein interactions, primary screen, biochemical, uHTS. Small ubiquitin-related modifier 1 (Homo sapiens), P63165. SUMO1 binding to a labelled peptide, TR-FRET, 1 h. inhibition, % at 20 µM. hit rate 0.33% among 360,000; in the data active means inhibition above about 37%
# Target sequence (P63165 whole entry, looked up): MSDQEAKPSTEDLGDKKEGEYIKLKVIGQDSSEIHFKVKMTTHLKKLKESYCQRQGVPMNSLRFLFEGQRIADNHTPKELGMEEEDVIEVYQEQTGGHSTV
# LMPTP block = LMPTP phosphatase inhibitors, primary screen, biochemical, fluorescence intensity, uHTS; Low molecular weight phosphotyrosine protein phosphatase (Homo sapiens), P24666; hit rate 0.22% among 360,000; inhibition, % at 20 µM; recombinant LMPTP-A, OMFP fluorogenic substrate;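 active means compounds that cut the enzyme signal by at least half of the control window in the single-dose screen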;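 further: plate controls were DMSO wells with enzyme plus substrate for no effect and substrate without enzyme for full effect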
# Target sequence (P24666 whole entry, looked up): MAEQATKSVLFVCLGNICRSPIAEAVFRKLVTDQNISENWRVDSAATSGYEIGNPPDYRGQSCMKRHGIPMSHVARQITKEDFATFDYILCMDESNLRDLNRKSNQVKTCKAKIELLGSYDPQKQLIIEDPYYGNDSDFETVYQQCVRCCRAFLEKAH
#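 Test system – LMPTP-A phosphatase enzyme · Quantity – 0.625 nM LMPTP-A final · Reagent – OMFP substrate, 400 µM final · Dosing – one test concentration per compound, 20 µM, with 3% DMSO overall · Timing – 50 min enzyme reaction at room temperature, protected from light · Detection – fluorescence intensity · Controls – substrate-only low control, DMSO enzyme-plus-substrate high control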
# DNMT1 inh conf = DNMT1 methyltransferase inhibitor retest, confirmation, biochemical, molecular beacon, fluorescence, single concentration. shares compounds with DNMT1 block. DNMT1 molecular beacon HinP1I cleavage. inhibition, % at 10 µM. hit rate 8% among 2,300. AID 602385, 2012;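 active means average inhibition of at least 30% in the single-concentration confirmation test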
# Beacon interf = shows spectral interference in the DNMT1 beacon assay. DNMT1 molecular beacon spectral interference counterscreen, fluorescence 485/520. hit rate 1% among 2,300. shares compounds with DNMT1 block. AID 602387. activation (fluorescence interference), % at 10 µM;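 active means activation of at least 30% at 10 µM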;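 further: DNMT1 catalytic domain with a HinP1I cleavage step and a FAM/dabcyl DNA beacon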
# * = called active by the depositor; · = no result given.
SMILES,NadD block,Scp-1 inhibitor,STEP block,DNMT1 block,SUMO1-SIM PPI,LMPTP block,DNMT1 inh conf,Beacon interf
CNc1ccc([N+](=O)[O-])cc1-c1nc2ccccc2[nH]c1=O,4,15,4,51*,6,4,1,-5
COc1cc(/C=C2\SC(=O)N(CC(=O)Nc3ccc(C)cc3)C2=O)cc(Cl)c1OCC(=O)O,25,26,98*,90*,47*,84*,3,6
CCN(CC)C(=O)COc1c(-c2ccco2)oc2ccccc2c1=O,-4,0,0,2,-23,-2,·,·
CN(Cc1ccccc1)C(=O)C1CCN(S(=O)(=O)c2cc([N+](=O)[O-])ccc2Cl)CC1,-5,-4,-1,0,-26,0,·,·
CC(/C=N/n1c(-c2ccncc2)n[nH]c1=S)=C\c1ccco1,11,10,8,83*,20,10,2,3
COc1cccc(N2CCN(CC(=O)NC(=O)NCc3ccco3)CC2)c1,23,9,0,50*,7,14,8,-1
COc1ccc2nc(N3C(=O)CNC3=S)sc2c1,-1,-7,0,-4,7,0,·,·
CCC1Oc2nc(SC)nnc2-c2ccccc2N1C(=O)c1ccccc1 (stereo unspecified),4,-14,2,54*,-23,0,5,6
O=C(CCN1C(=O)c2ccccc2C1=O)N1CCN(C(=O)c2ccccc2)CC1,9,-5,-8,1,-5,-1,·,·
CCOC(=O)C1=C(CN2CCSCC2)NC(=O)NC1c1ccc2c(c1)OCO2 (stereo unspecified),-10,-4,0,1,3,-1,·,·
Cc1cc(C)nc(NC(=O)c2ccc(Cl)cc2Cl)n1,-3,-7,0,0,0,0,·,·
CCOc1cccc(NC(=O)C2CC(=O)N(C)C(=Nc3ccccc3)S2)c1 (stereo unspecified),-1,5,1,4,-1,1,·,·
Cc1cc(=O)oc2c3c(cc(OCC(=O)NC(Cc4ccc(Cl)cc4)C(=O)O)c12)OC(C)(C)CC3 (stereo unspecified),4,4,-2,98*,15,-1,1,0
CCOc1cccc(-c2c(C(=O)N/N=C(\C)c3ccccn3)nnn2-c2nonc2N)c1,8,-7,-1,3,-2,1,·,·
CC(=O)N1N=C(c2ccccc2)CC1c1ccccc1 (stereo unspecified),-3,-7,5,88*,-2,1,7,6
O=c1cc(-c2ccco2)oc2c1ccc1ccccc12,0,16,2,65*,10,7,1,0
C=CCc1cccc2cc(C(=O)Nc3ccc(CC(=O)O)cc3)c(=O)oc12,3,29,8,81*,-4,1,5,6
O=C(c1ccc(COc2c(F)c(F)cc(F)c2F)o1)N1CCN(c2ccccc2)CC1,-1,1,0,-6,-3,4,·,·
O=C1c2ccccc2C(=O)N1CCc1c(-c2ccccc2)[nH]c2ccccc12,1,-12,0,-8,-10,5,·,·
O=C(CNC(=O)c1ccco1)NCC(=O)OCc1ccc(Cl)cc1Cl,-4,-7,0,66*,6,-1,1,5
C#CCn1c(=NC(=O)c2ccc(Br)s2)sc2cccc(OC)c21,8,-17,2,52*,-20,6,0,-6
C=CCn1c(=NC(=O)C2CCCCC2)sc2cc(NC(C)=O)ccc21,-8,-13,1,51*,-7,0,0,-3

# Assay outcomes from PubChem.
